Screens as filed in PubChem BioAssay.
IDH1 R132H inh = IDH1 R132H (human) inhibition; 70,000 tested, 0.18% active; inhibition, % at 10 µM; O75874; IDH1 R132H reductase, diaphorase/resazurin fluorescence, 60 min; in the data active = inhibition above about 34%; inconclusive = no clear call, values can overlap the other calls; inactive = below about 11%;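 also: 0% = DMSO and 100% = no enzyme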
Target sequence (O75874 whole entry R132H): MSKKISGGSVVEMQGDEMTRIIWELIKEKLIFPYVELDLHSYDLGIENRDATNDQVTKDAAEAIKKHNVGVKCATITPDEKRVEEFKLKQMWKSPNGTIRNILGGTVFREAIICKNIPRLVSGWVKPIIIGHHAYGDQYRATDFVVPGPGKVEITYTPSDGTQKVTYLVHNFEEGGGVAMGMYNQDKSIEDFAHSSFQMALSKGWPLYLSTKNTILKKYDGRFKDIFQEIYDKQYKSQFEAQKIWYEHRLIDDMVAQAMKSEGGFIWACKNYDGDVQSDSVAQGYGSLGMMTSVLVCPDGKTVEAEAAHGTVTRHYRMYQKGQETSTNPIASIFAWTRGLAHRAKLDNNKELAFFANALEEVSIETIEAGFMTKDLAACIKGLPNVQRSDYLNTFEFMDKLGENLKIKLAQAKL
KDM4C inh = KDM4C (human) demethylase inhibition; inhibition, % at 12.5 µM; 96,000 tested, 0.15% active; GST-KDM4C 2-372, H3K9me3 peptide, LANCE TR-FRET; Q9H3R0;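 active = mean replicate inhibition above about 25%, with at least 55% of replicates also reaching it, limit read from the data, passing the limit was not always enough; inconclusive = only one of those two conditions met; inactive = neither condition met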
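Material: GST-tagged GASC-1 (JMJD2C) catalytic fragment, aa 2-372 / Quantity: enzyme final amount 10 nM / Medium: HEPES buffer, pH 7.5, plus ascorbate / Doses: one test concentration per compound / Incubation: 30 min reaction, 60 min detection, RT / Measured by: LANCE TR-FRET / Read-out: inhibition from TR-FRET ratio decrease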
T cruzi growth-1 = blocks T. cruzi growth in NIH3T3 culture; T. cruzi beta-gal in NIH3T3, GalScreen luminescence, 90 h; inhibition, % at 8.34 µM; 77,000 tested, 5.9% active;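 active = mean inhibition above about 93%, with at least 55% of replicates each passing it, limit read from the data, passing the limit was not always enough; inconclusive = only one of those two conditions holds; inactive = neither condition holds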
T cruzi growth-2 = blocks T. cruzi growth in NIH3T3 host cells | 5,600 tested, 72% active | inhibition, % at 8.35 µM | shares compounds with T cruzi growth-1 | T. cruzi beta-gal in NIH3T3, GalScreen luminescence, 90 h | AID 651739;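 active = mean replicate inhibition above about 95% and at least 55% of replicates individually reaching it, limit read from the data; inconclusive = only one of the two criteria is met; inactive = neither criterion is met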
T cruzi growth-3 = blocks T. cruzi growth in NIH3T3 host cells. shares compounds with T cruzi growth-1. T. cruzi beta-gal in NIH3T3, GalScreen luminescence, 90 h. inhibition, % at 2.09 µM. 5,600 tested, 21% active. AID 651740;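 active = mean inhibition above about 95%, with at least 55% of replicates also reaching it, limit read from the data; inconclusive = meets just one of the two conditions; inactive = meets neither condition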;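 also: plate controls were neutral control median for no effect and positive control median for full effect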
NIH3T3 tox = kills mouse NIH/3T3 fibroblasts | shares compounds with T cruzi growth-1 | NIH/3T3 viability, CellTiter-Glo ATP luminescence, 90 h | cytotoxicity (signal decrease), % at 8.35 µM | 5,600 tested, 14% active | AID 651742;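 active = mean signal decrease across replicates above about 35% based on untreated-well scatter, with enough replicates individually passing, limit read from the data; inconclusive = no rule stated though some were filed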;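 also: 0% = median of neutral control wells and 100% = median of positive control wells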
NIH3T3 tox 2 = NIH/3T3 (mouse) viability loss; shares compounds with T cruzi growth-1; NIH/3T3 viability, CellTiter-Glo ATP luminescence, 90 h; inhibition, % at 24.9 µM; 5,600 tested, 56% active; AID 651744;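 active = mean loss of cell viability signal at or above a set limit, and enough replicates individually reaching it; inconclusive = meets only the mean limit or only the replicate share; inactive = meets neither condition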;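 also: 0% = median of neutral control wells and 100% = median of positive control wells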
An asterisk follows results filed as active; u = inconclusive; x = no result shown; + = active, no number; ! = not confirmed by another sample. This is one part of a sample in which hits are shown more often than they occur.

SMILES	IDH1 R132H inh	KDM4C inh	T cruzi growth-1	T cruzi growth-2	T cruzi growth-3	NIH3T3 tox	NIH3T3 tox 2
CC(C)NC(=O)N(C)C[C@@H]1Oc2c(NS(=O)(=O)c3ccc(F)cc3)cccc2C(=O)N([C@@H](C)CO)C[C@@H]1C	-1	-1	x	x	x	x	x
C[C@@H]1CCCCO[C@@H](CN(C)C(=O)C2CCCCC2)[C@@H](C)CN([C@H](C)CO)C(=O)c2cc(NC(=O)Nc3cccc4ccccc34)ccc2O1	0	-1	71	x	x	x	x
CC(C)C(O)(C(=O)OCc1ccc(O[C@@H]2O[C@H](CO)[C@@H](O)[C@H](O)[C@H]2O)cc1)C(C)O (some centres not stated)	0	x	x	x	x	x	x
C[C@@H]1CCCCO[C@@H](CN(C)CC2CCCCC2)[C@H](C)CN([C@H](C)CO)C(=O)c2cc(NS(=O)(=O)c3ccc(Cl)cc3)ccc2O1	2	-1	93	x	x	x	x
CN1C[C@H]2[C@@H](c3ccccc31)[C@H](CO)N2C(=O)Nc1ccccc1Cl	x	0	28	x	x	x	x
C[C@H]1CCCCO[C@H](CN(C)S(=O)(=O)c2ccccc2)[C@@H](C)CN([C@@H](C)CO)C(=O)c2cc(NS(=O)(=O)c3ccc(F)cc3)ccc2O1	-2	-2	97*	110*	70	19	9
N#C[C@H]1[C@H](c2ccc(C#Cc3ccccc3F)cc2)[C@@H](CO)N1C(=O)C1CCC1	x	-3	99*	103*	101*	-6	6
C[C@@H]1CN([C@@H](C)CO)S(=O)(=O)c2ccc(C#CC3CCCC3)cc2O[C@@H]1CN(C)Cc1cccnc1	x	-1	103*	101*	u	60*	106*
C[C@H](CO)N1C[C@H](C)[C@H](CN(C)Cc2ccc(C(F)(F)F)cc2)Oc2c(NC(=O)c3nc4ccccc4s3)cccc2C1=O	-4	-1	97*	100*	98*	15	93*
C[C@H](CO)N1C[C@H](C)[C@H](CN(C)C(=O)NC2CCCCC2)Oc2cc(/C=C/c3ccccc3)ccc2S1(=O)=O	x	-2	x	x	x	x	x
C[C@H](CO)N1C[C@H](C)[C@H](CN(C)Cc2ccc3c(c2)OCO3)Oc2ccc(NC(=O)Nc3ccc(C(F)(F)F)cc3)cc2CC1=O	-4	-1	97*	109*	104*	19	84*
CCCC(=O)Nc1ccc2c(c1)C(=O)N(C)C[C@@H](OC)[C@H](C)CN(Cc1cccc(F)c1)[C@@H](C)CO2	0	1	-14	x	x	x	x
COc1ccc(NC(=S)NCc2cccnc2)cc1OC	0	x	x	x	x	x	x
CN(C)C(=O)[C@H]1[C@H](CO)[C@H]2Cn3c(cccc3=O)[C@@H]1N2C(=O)c1ccc(F)cc1	x	0	185*	4	-5	-17	-8
C[C@H](CO)N1C[C@H](C)[C@@H](CN(C)S(=O)(=O)c2ccc(F)cc2)Oc2cc(C3=CCCCC3)ccc2S1(=O)=O	x	-1	114*	102*	99*	38*	64*
C[C@H]1CN([C@@H](C)CO)S(=O)(=O)c2ccc(C#CC3CCCCC3)cc2O[C@@H]1CN(C)C(=O)Cc1ccncc1	4	1	83	x	x	x	x
Cc1ccc(S(=O)(=O)N(C)C[C@H]2Oc3cc(C#CC4CCCC4)ccc3S(=O)(=O)N([C@@H](C)CO)C[C@H]2C)cc1	0	5	123*	94	111*	22	46*
OC[C@@H]1[C@H](c2ccc(C3=CCCC3)cc2)[C@@H]2CN(CCC(F)(F)F)CCCCN12	x	x	104*	u	49	21	105*
O=C(NC[C@@H]1N[C@@H](CO)[C@H]1c1ccc(-c2ccccc2F)cc1)c1ccccc1	x	-4	109*	107*	34	5	104*
C[C@@H]1CCCCO[C@@H](CN(C)S(=O)(=O)c2cccs2)[C@H](C)CN([C@@H](C)CO)C(=O)c2cc(N(C)C)ccc2O1	0	3	33	x	x	x	x
O=C(C[C@H]1CC[C@@H]2[C@H](COC[C@H](O)CN2C(=O)c2cccnc2)O1)NCc1ccc(-c2ccccc2)cc1	x	-1	5	x	x	x	x
CO[C@@H]1CN(C)C(=O)c2ccc(NC(=O)Nc3cccc(F)c3)cc2OC[C@H](C)NC[C@@H]1C	0	-1	27	x	x	x	x
C[C@@H]1CN([C@H](C)CO)C(=O)c2cc(NS(=O)(=O)c3cccs3)ccc2O[C@@H](C)CCCCO[C@@H]1CN(C)Cc1ccc(C(F)(F)F)cc1	x	0	98*	92	114*	-6	54*
O=C(CCN1CCCCC1)N[C@H]1CC[C@H](CCn2cc(-c3ccc(F)cc3)nn2)O[C@@H]1CO	0	-2	-36	x	x	x	x
C[C@H]1CN([C@@H](C)CO)C(=O)Cc2cc(NC(=O)Nc3ccc(C(F)(F)F)cc3)ccc2O[C@H]1CN(C)C(=O)Nc1ccc2c(c1)OCO2	0	0	x	x	x	x	x
SMILES	IDH1 R132H inh	KDM4C inh	T cruzi growth-1	T cruzi growth-2	T cruzi growth-3	NIH3T3 tox	NIH3T3 tox 2
O=S(=O)(c1ccccc1)N1CC[C@H]2[C@H](CO)Nc3ccc(C#Cc4cccc(F)c4)cc3[C@H]21	x	-8	x	x	x	x	x
Cc1ccc(-c2ccc3c(c2)O[C@@H](CN(C)Cc2ccc(F)cc2)[C@@H](C)CN([C@H](C)CO)S3(=O)=O)cc1	0	1	92	x	x	x	x
C[C@@H]1CN([C@@H](C)CO)C(=O)c2cc(NC(=O)Nc3cccc4ccccc34)ccc2O[C@@H]1CN(C)Cc1ccc(Oc2ccccc2)cc1	-6	-4	124*	99*	105*	29	27*
CO[C@H]1CN(C)C(=O)c2cc(NC(=O)C3CCCCC3)ccc2OC[C@H](C)N(Cc2nccs2)C[C@H]1C	0	1	-7	x	x	x	x
C[C@@H]1CN([C@H](C)CO)C(=O)c2cccc(NC(=O)CCCCCC(=O)Nc3ccccc3N)c2O[C@H]1CN(C)S(=O)(=O)c1ccc(Cl)cc1	x	0	92	x	x	x	x
CCC(=O)N(CC(C)C)C[C@@H]1[C@@H](c2ccccc2)[C@H](CO)N1C(=O)C1CCC1	x	-1	22	x	x	x	x
CC(C)NC(=O)Nc1ccc2c(c1)C(=O)N([C@H](C)CO)C[C@H](C)[C@H](CN(C)S(=O)(=O)c1ccc(F)cc1)OCCCC[C@@H](C)O2	4	1	-14	x	x	x	x
Cc1noc(C)c1NC(=O)Nc1ccc2c(c1)C(=O)N([C@@H](C)CO)C[C@@H](C)[C@H](CN(C)C(=O)NC1CCCCC1)OCCCC[C@@H](C)O2	1	-3	x	x	x	x	x
C[C@@H]1CCCCO[C@H](CN(C)Cc2ccc(C(F)(F)F)cc2)[C@@H](C)CN([C@@H](C)CO)C(=O)c2cc(NC(=O)Nc3cccc4ccccc34)ccc2O1	1	-2	122	x	x	x	x
O=C(C1CC1)N1CCCCN2[C@@H](CO)[C@H](c3ccc(C#CC4CC4)cc3)[C@@H]2C1	x	x	103*	84	43	24	52*
C[C@@H]1CCCCO[C@@H](CN(C)CC2CC2)[C@@H](C)CN([C@H](C)CO)C(=O)c2cc(NS(=O)(=O)c3ccc(Cl)cc3)ccc2O1	3	-2	28	x	x	x	x
CCCNC(=O)N1CC2(CCN(CC3CCCCC3)CC2)c2c(n(C)c3cc(OC)ccc23)[C@H]1CO	x	-1	x	x	x	x	x
